Source: the EternaBench riboswitch data

System: MS2 coat protein
Test: apparent Kd, MS2 coat protein; higher = weaker binding; RNA-MaP array; FMN 200 µM where present
Outline: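 Stalled E. coli RNA polymerase transcribed the designs on Illumina sequencing-chip clusters. SNAP-549-labelled MS2 coat protein was titrated from 0.7 or 1.5 nM, doubling to 3 µM, without and then with constant ligand, in 100 mM Tris-HCl pH 7.5, 80 mM KCl, 4 mM MgCl2, BSA, DTT, yeast tRNA and Tween-20. Per-cluster binding curves were fitted to green signal normalised to red-channel RNA signal and control-cluster median Fmax. The apparent Kd is the median of the filtered fits.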

[1] = designed as: OFF switch for flavin mononucleotide, no ligand
[2] = ligand present: flavin mononucleotide, designed as: OFF switch for flavin mononucleotide
[3] = designed as: ON switch for flavin mononucleotide, no ligand
[4] = ligand present: flavin mononucleotide, designed as: ON switch for flavin mononucleotide

Sequence | apparent Kd [1] [nM] | apparent Kd [2] [nM] | apparent Kd [3] [nM] | apparent Kd [4] [nM]
CAGAAGUCAGGAUAUCCUGCUCGUCACUUGCGUGAUGAGUAGGAGAAGGGACAUGAGGAUCACCCAUGUAAAGG | 144 | 411 |  | 
CUCAUGUCAGGAUAUCAGUAGUAAAAAAAUAAAAUUACUACUGAGAAGGGACAUGAGGAUCACCCAUGUCCUGG | 95.8 | 17.9 |  | 
AUGCCAGAAGGAUAUACAUGAGGAUCACCCAUGUCAUGUUUGAUUCGCCCGCAGGGCUGUAGAAGGUCUGGCAU | 65.2 | 543 |  | 
AUGCUAUACGAAGGAUAUGGUUACAUGAGGAUCACCCAUGUAAUUUUUGUGAUCUUGUUUAAGUUCCAGAAGGUCGUAUAGCUA | 42.2 | 156 |  | 
ACAGUUCUGCAAGGAUAUCGUUCUAGUUUAGUACGAGAAGGUGCUUUAGUUUUUUCUUUGUGUUGACAUGAGGAUCACCCAUGU | 23.4 | 15.2 |  | 
AUUAUAUAGACAGGAUAUUGAUUAUUAUUUUAACAUGAGGAUCACCCAUGUAGCCUUAUGUAUAACAAGAAGGGUCAUUUAUUA | 151 | 190 |  | 
AAAAAACAUGAGGAUCACCCAUGUGAGGAUAUCCAAAAGUUAAAUAAAAAGACGAAAAGGAGAAGGCGCAAAAA | 110 | 84.2 |  | 
GCUGCGCGAGGAUAUGCGGUUUGUGCUGUGGCCCGUGGCGUACAUGAGGAUCACCCAUGUAGAAGGCGUGUGGG | 26.1 | 28.9 |  | 
UAGAUGUGAGGAUAUACGUAGAUGCAGGUUCGUGUGGUGCUACAUGAGGAUCACCCAUGUAGAAGGCACGUCUU | 19.3 | 20.2 |  | 
GCUAGGAGUGUGAGGAUAUGCUGUACCUUGGUACAGCAGAAGGCACAUGAGGAUCACCCAUGUGAAGACCUAGC | 25.9 | 151 |  | 
CAGUACUGAGGAUAUACAUGAGGAUCACCCAUGUGUUCCAGCUAGGAAACUAGCGAAAGUAGAAGGCAGUACUG | 23.3 | 551 |  | 
AAGGUCAUCUGAGGAUAUCGACCUCAAAGGCUACGAGAAGGCAGACUGACAUGAGGAUCACCCAUGUACCGGGAAGAUGCCUCC | 15.8 | 173 |  | 
AACCUAUUACAGAAGGCCAGCUACAUGAGGAUCACCCAUGUCGAGUCAUGGAGGAUAUGUAGUAAUUCACUCGCAGAUGAGUAC |  |  | 29.8 | 5.33
AGUCAUUUACAGAAGGGUAGUUGGGUUAUACAUGAGGAUCACCCAUGUUUUACAGGAUAUGUGUUUUGUUACUAUUAAAGUUCA | 65.7 | 120 |  | 
GGACGUCAGAUUAACAUGAGGAUCACCCAUGUCUUUUGACAUGAGGAUAUCCAUCCUAAUUGGAUGGAGAAGGCAUGGACGUCC |  |  | 975 | 189
UGAAAACAUGAGGAUCACCCAUGUCUAGGAGAUCGAGGAUAUGGGCCGGCACUAGGCGGGCCAGAAGGCGAAAAGU |  |  | 60.8 | 26.6
CAUUUACAGGGAGGAUAUACAUGAGGAUCACCCAUGUCAUCAUACGAUAUUUCUUUUGUAUGAGUGUAGAAGGCCCAACUACCA | 10.2 | 12 |  | 
GGAUCCAUCACAGGAUAUGCUGGACUUUGUCCAGCAGAAGGGUGAAACAUGAGGAUCACCCAUGUAUGGAUCCAUAUAUUUAAU |  |  | 327 | 393
GCCAGUUAUGUAGGAUAUGCGCAGCGAGCCUGAGCAGAAGGACAUGAGGAUCACCCAUGUGUUGCGGUUUGAGUACUGAUCGCU | 24.6 | 130 |  | 
UUUGGGAGCACAGGAUAUGGCGCGUCGACCGCGCCAGAAGGGUGAUUCUGUUGGUGGCCACAUGAGGAUCACCCAUGUGCCUCC |  |  | 42.4 | 55.3
UUUGAGUGAGGAUAUUGCACCUCUGGGUCACCUCAGAGGUUUGAGAAGGCACAUGAGGAUCACCCAUGUUCCGC | 19.7 | 32.2 |  | 
AAUAACAGAGGAUAUACUGUUUUAUGUGUUUGUUGUUUUGAACAUGAGGAUCACCCAUGUAGAAGGCUGAUUGA | 40.2 | 41.3 |  | 
CCGGCUAAAGGAUAUGUGUGUAGCAACAUGAGGAUCACCCAUGUGAUGUCCUAGGUUAGCACAGAAGGUUACUAUU | 35.6 | 34.1 |  | 
GGGCAACAUGAGGAUCACCCAUGUCAGGAUAUCGGGCCCGGGCCGAAAGGCCCGGGCCCGAGAAGGGACAGCCC | 21.3 | 21.6 |  | 

Sequence | apparent Kd [1] [nM] | apparent Kd [2] [nM] | apparent Kd [3] [nM] | apparent Kd [4] [nM]
AUUAUGACCGAGUUAUACCUCUAAACAUGAGGAUCACCCAUGUAGGAUAUCAGCACGAUAAGUGCUGAGAAGGACAUCUCGGUC | 17.2 | 27 |  | 
GCGCCAUCGUGAGAUGGCGUAUAUACAUGAGGAUCACCCAUGUAGGAUAUCGAUUGCUUUGCAGUCGAGAAGGGCAUGUAAUUU | 33.5 | 43.9 |  | 
UUCAACGAUGAAGGAUAUCUAUAAACAUGAGGACAUGAGGAUCACCCAUGUUGAUCACCCAUGUAGGAGAAGGUCAACAUGAGG |  |  | 220 | 68.2
AAGGGUACUUUCGGAACGACAUGAGGAUCACCCAUGUAGACUGAGGAUAUCUACUACUAAGGACGGGAGAAGGCAGUGUAAUGU | 18.1 | 17.8 |  | 
AUACUCAUGUAAGGAUAUGCAGUCGAAACGGCUGCAGAAGGUACUAUAAUACAUGAGGAUCACCCAUGUCAAAAUAAAAUAGUU |  |  | 30.3 | 22.7
GUCCGUAGACAGAAGGUGACAUGAGGAUCACCCAUGUUAGUUGAGGUAUCAGCGAUCUGCGUGAUUGAGGAUAUGUCUACGGGC | 7.9 | 8.22 |  | 
GGUUAAUAUCGAGGAUAUGUCUAGACACAUGAGGAUCACCCAUGUAUGUGUAUAGAAGGCGAUAUUAACAGCAUGUUACAUGCA |  |  | 43.3 | 16.4
UUUACAUGAGGAUCACCCAUGUUAAAAUAAUUAAUUAUAAGUGAGGAUAUAUAAAUUAUAAAAUUGUAGAAGGCACUGGGUAUU |  |  | 22 | 23.4
GGCAGACAUGAGGAUCACCCAUGUCGGCCGUUAGGAGGAUAUCGGUGAUAUCUGUCUCGCCGAGAAGGUUUAAUUA |  |  | 11.5 | 12.1
UUGGACGUCGUAGGAUAUGUAGGAUAUUCCUACAUGAGGAUCACCCAUGUUGACAUGGAAGAAGGGCAGAAGGACGAUGUCCAU |  |  | 548 | 8.38
UUUUCCAGAGGAUAUGCGAAUAAAUAAAACUUUUUUUUUUAACAUGAGGAUCACCCAUGUAGAAGGCUGAUUUU | 47.9 | 48.5 |  | 
GGAGCGGAAGGAUAUGCUGCGGGAUUGCAUGGAAAGAAAAUACAUGAGGAUCACCCAUGUAGAAGGUCCGUGAA | 28.2 | 70.1 |  | 
AAGAAACAUGAGGAUCACCCAUGUCACCUCACACGAGGAUAUCUGAAUCGAUUAGAUUACGGAGAAGGCGUGAUAA |  |  | 27.5 | 20.6
AUACUCAUGUAAGGAUAUGCAGCCGAAACGGCUGCAGAAGGUACUAUAAUACAUGAGGAUCACCCAUGUCAAAAUAAACUAGUU |  |  | 155 | 36.5
AUGGAACAUGAGGAUCACCCAUGUGAGGAUAUGUGAGAAGGAUUUGAGAUGGAGAGGGACAGAAGGCACUAGGA | 54.4 | 37.9 |  | 
GGGUGGCGUAUAGGAUAUAUGGUACAUGAGGAUCACCCAUGUACAUAUGAUGUUCAUGUUUGUGUAUAGAAGGAUACGUCGCUA |  |  | 9.79 | 9.81
CCCUACGUUUCGUAGCAGUGUCAUCGAGAAGGCCCUGACAUGAGGAUCACCCAUGUUGUUACAUGGGAGGAUAUCGAUGAUGGG |  |  | 23 | 6.1
ACCUAGUCAGGAUAUGUACGGACCGGAAGCGGAUCGGAGGAGCAGAAGGGACAUGAGGAUCACCCAUGUUUGUU | 25.3 | 28 |  | 
UAUAGCCCUAGUUCGAGUGUCUAGGAGGAUAUACAGAGGCAGCCAAAGACAUGAGGAUCACCCAUGUAGAAGGCCUAGACGGUA |  | 82.3 |  | 
CUCUAGCUCACAGGAUAUGGGUGUCGACGAUGCCCAGAAGGGUGAUUUGGCACAUGAGGAUCACCCAUGUGGGCGCUUGAAUAU |  |  | 44.5 | 94.3
AGCUGUGGCCGAGGAUAUCUAAAACCUCAAAACGAAAUAUAAUCGAACAUGAGGAUCACCCAUGUAGAGAAGGCGGUCUCAGCA | 270 | 514 |  | 
AUCAGCUCGUCAGGAUAUACGUCACAGCGUCAGCAGUGUGGUAAGAUCACAUGAGGAUCACCCAUGUAGAAGGGACGAGCUGAU | 16.8 | 223 |  | 
CAGGUAGACUGAGGAUAUACAAUAAAGACCUAGUCUAUCUAGGUCCCUACAUGAGGAUCACCCAUGUAGAAGGCAGUCUGCCUG | 15.9 | 20.5 |  | 
AAUAUGUUAGGAUAUGCGAAGUCAGGACACACACUGACGAAGCAGAAGGAACAUGAGGAUCACCCAUGUAAAAA | 27.3 | 31.4 |  | 
